In ChEMBL document CHEMBL1828575, “Design, synthesis and antiproliferative activities of biarylolefins based on polyhydroxylated and carbohydrate scaffolds” (Eur J Med Chem, 2011):

What was measured:
Format in all cases: functional
HT-29 = test: Cytotoxicity against human HT-29 cells assessed as cellular growth at 10 uM after 48 hrs by SRB assay
Outline: (§1)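 NCI60 single-dose screen of cells in RPMI 1640 with 5% FBS and 2 mM L-glutamine, preincubated 24 h at 37 °C, 5% CO₂. Cells were then exposed 48 h to compound added from DMSO stock. TCA-fixed, stained with 0.4% SRB in 1% acetic acid, dye solubilised in 10 mM Tris base and read at 515 nm. Growth is given as percent of untreated control.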

IGROV-1 = test: Cytotoxicity against human IGROV1 cells assessed as cellular growth at 10 uM after 48 hrs by SRB assay; outline: as §1
SF-295 = test: Cytotoxicity against human SF295 cells assessed as cellular growth at 10 uM after 48 hrs by SRB assay
Outline: (§2)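 NCI-60 panel lines grown in RPMI 1640 with 5% FBS and 2 mM L-glutamine. Plated at 5000–40,000 cells/well and preincubated 24 h at 37 °C, 5% CO₂, with time-zero plates fixed in TCA. Compounds, dissolved in DMSO and diluted in medium, were applied for 48 h. Cells were TCA-fixed (10% final for adherent, 16% for suspension) and stained with 0.4% SRB in 1% acetic acid. Dye was solubilised in 10 mM Tris base and read at 515 nm; growth was expressed as a percentage of untreated control.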

SK-MEL-2 = test: Cytotoxicity against human SK-MEL-2 cells assessed as cellular growth at 10 uM after 48 hrs by SRB assay; outline: as §2
NCI-H226 = test: Antitumor activity against human NCI-H226 cells after 48 hrs by SRB assay; settings: NCI-H226, 48 h
Outline: (§3)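 NCI60 panel in RPMI 1640 with 5% FBS and 2 mM L-glutamine. Cells were plated at 5000–40,000/well by doubling time, held 24 h, then time-zero plates were TCA-fixed. Five concentrations (10-fold or half-log dilutions of DMSO stocks) were applied for 48 h at 37 °C, 5% CO2. Cells were fixed with cold TCA (10% final adherent, 16% suspension) and stained with 0.4% SRB. Bound dye was dissolved in 10 mM Tris and read at 515 nm. GI50, TGI and LC50 were calculated per line.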

CAKI-1 = test: Antitumor activity against human Caki1 cells after 48 hrs by SRB assay; settings: CAKI-1, 48 h; outline: as §3
MDA-MB-468 = test: Cytotoxicity against human MDA-MB-468 cells assessed as cellular growth at 10 uM after 48 hrs by SRB assay; outline: as §2
MCF7 = test: Cytotoxicity against human MCF7 cells assessed as cellular growth at 10 uM after 48 hrs by SRB assay; outline: as §2
Malme-3M = test: Cytotoxicity against human MALME-3M cells assessed as cellular growth at 10 uM after 48 hrs by SRB assay; outline: as §2
CCRF-CEM [1] = test: Antitumor activity against human CCRF-CEM cells after 48 hrs by SRB assay; outline: as §3
CCRF-CEM [2] = test: Cytotoxicity against human CCRF-CEM cells assessed as cellular growth at 10 uM after 48 hrs by SRB assay; outline: as §1
SNB-19 = test: Cytotoxicity against human SNB19 cells assessed as cellular growth at 10 uM after 48 hrs by SRB assay; outline: as §2
MOLT-4 = test: Cytotoxicity against human MOLT4 cells assessed as cellular growth at 10 uM after 48 hrs by SRB assay; outline: as §2
HCT-15 = test: Antiproliferative activity against human HCT15 cells after 48 hrs by SRB assay; settings: HCT-15, 48 h
Outline: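 NCI60 screen: cells grown in RPMI 1640 with 5% FBS and 2 mM L-glutamine, plated at 5000–40,000 cells/well by doubling time, preincubated 24 h at 37 °C with 5% CO2. Compounds were diluted from DMSO stocks and given for 48 h, at five concentrations for dose response. A time-zero plate was TCA-fixed. Cells were TCA-fixed, stained with 0.4% SRB and read at 515 nm, with growth expressed relative to untreated controls.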

COLO 205 = test: Cytotoxicity against human COLO205 cells assessed as cellular growth at 10 uM after 48 hrs by SRB assay; outline: as §1
UO-31 = test: Antitumor activity against human UO31 cells after 48 hrs by SRB assay; settings: UO-31, 48 h
Outline: (§4)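 NCI60 panel cells grown in RPMI 1640 with 5% FBS and 2 mM L-glutamine, plated at 5000–40,000 cells/well and preincubated 24 h at 37 °C, 5% CO₂. Compound was added from DMSO at five concentrations, 10-fold or 1/2 log dilutions, then incubated 48 h.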

MDA-MB-231 = test: Cytotoxicity against human MDA-MB-231 cells assessed as cellular growth at 10 uM after 48 hrs by SRB assay; outline: as §2
UACC-62 = test: Antitumor activity against human UACC62 cells after 48 hrs by SRB assay; settings: UACC-62, 48 h; outline: as §4
[3] = Antitumor activity against human Hs 578T cells after 48 hrs by SRB assay; outline: as §3
OVCAR-5 = test: Antitumor activity against human OVCAR5 cells after 48 hrs by SRB assay; settings: OVCAR-5, 48 h; outline: as §3
SF-539 = test: Antitumor activity against human SF539 cells after 48 hrs by SRB assay; settings: SF-539, 48 h; outline: as §4
ACHN = test: Cytotoxicity against human ACHN cells assessed as cellular growth at 10 uM after 48 hrs by SRB assay; outline: as §1
[4] = read-out: LC50 (the source's name)
[5] = read-out: pLC50 (the source's name) (converted)

## COc1cc(/C(=C2\O[C@@H]([C@H]3COC(C)(C)O3)[C@H]3OC(C)(C)O[C@@H]23)c2ccc3ccccc3c2)cc(OC)c1OC
HT-29
  Activity: 40.98%
IGROV-1
  Activity: -21.44%
SF-295
  Activity: 48.59%
SK-MEL-2
  Activity: -49.67%
NCI-H226; read-out: GI50
  GI50: 3.49 µM
NCI-H226; [4]
  CC50: > 100 µM
NCI-H226; read-out: TGI
  TGI: 60 µM
NCI-H226; read-out: pGI50 (converted)
  GI50: 3.47 µM
NCI-H226; [5]
  CC50: > 100 µM
NCI-H226; read-out: pTGI (converted)
  TGI: 60.3 µM
CAKI-1; read-out: GI50
  GI50: 4.54 µM
CAKI-1; [4]
  CC50: > 100 µM
CAKI-1; read-out: TGI
  TGI: > 100 µM
CAKI-1; read-out: pGI50 (converted)
  GI50: 3.63 µM
CAKI-1; [5]
  CC50: > 100 µM
CAKI-1; read-out: pTGI (converted)
  TGI: > 100 µM
MDA-MB-468
  Activity: 51.21%
MCF7
  Activity: 22.8%
Malme-3M
  Activity: -25.39%
CCRF-CEM [1]; read-out: GI50
  GI50: 48.3 µM
CCRF-CEM [1]; [4]
  CC50: > 100 µM
CCRF-CEM [1]; read-out: TGI
  TGI: > 100 µM
CCRF-CEM [1]; read-out: pGI50 (converted)
  GI50: 47.9 µM
CCRF-CEM [1]; [5]
  CC50: > 100 µM
CCRF-CEM [1]; read-out: pTGI
  TGI: > 100 µM
CCRF-CEM [2]
  Activity: 82.21%
SNB-19
  Activity: 29%
MOLT-4
  Activity: 62.4%
HCT-15; [4]
  CC50: > 100 µM
HCT-15; [5]
  CC50: > 100 µM
COLO 205
  Activity: 66.91%
UO-31; read-out: GI50
  GI50: 3.47 µM
UO-31; [4]
  CC50: > 100 µM
UO-31; read-out: TGI
  TGI: > 100 µM
UO-31; read-out: pGI50 (converted)
  GI50: 3.47 µM
UO-31; [5]
  CC50: > 100 µM
UO-31; read-out: pTGI (converted)
  TGI: > 100 µM
MDA-MB-231
  Activity: 13.6%
UACC-62; read-out: GI50
  GI50: 7.13 µM
UACC-62; [4]
  CC50: > 100 µM
UACC-62; read-out: TGI
  TGI: 67.9 µM
UACC-62; read-out: pGI50 (converted)
  GI50: 3.31 µM
UACC-62; [5]
  CC50: > 100 µM
UACC-62; read-out: pTGI (converted)
  TGI: 67.6 µM
[3]
  GI50: 4.44 µM
  TGI: 53.4 µM
[3]; [4]
  CC50: > 100 µM
OVCAR-5; read-out: GI50
  GI50: 14 µM
OVCAR-5; [4]
  CC50: > 100 µM
OVCAR-5; read-out: TGI
  TGI: > 100 µM
OVCAR-5; read-out: pGI50 (converted)
  GI50: 3.89 µM
OVCAR-5; [5]
  CC50: > 100 µM
OVCAR-5; read-out: pTGI (converted)
  TGI: 7.94 µM
SF-539
  GI50: 14.3 µM
  TGI: 79 µM
SF-539; [4]
  CC50: > 100 µM
ACHN
  Activity: 0.86%
